# Results reported in PubChem BioAssay AID2648 (Johns Hopkins Ion Channel Center, 2010).
# The campaign covered roughly 310,000 compounds. About 1,100 (0.35%) were called active.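 The calls were made as follows: active = fluorescence ratio B-score, a plate-corrected score, at least three library SD, with initial intensity B-score within 5 SD; inactive = the rest.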 The entries come from a sample that favours actives as a whole.
# Molecular target: Potassium voltage-gated channel subfamily KQT member 1 (Homo sapiens) (UniProt P51787)
# Assay: human KCNQ1 current enhancers – cell-based, thallium flux, high-throughput, primary screen (AID 2648)
# Conditions: CHO-K1 KCNQ1, thallium flux FluxOR fluorescence, at 10 µM; stronger effect = higher value
# Procedure, shortened: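 Material: CHO-K1 cells stably expressing KCNQ1. Medium: assay buffer for compound exposure, DMSO matched across wells. Reagent: K+/Tl+ depolarizing stimulus. Compound dosing: single-concentration screen. Times: 37 °C overnight plating, 90-min dark dye load, 20-min compound pretreatment. Technique: FluxOR Tl+ flux fluorescence.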
# Sequence of Potassium voltage-gated channel subfamily KQT member 1 (Homo sapiens) (P51787 whole entry, looked up): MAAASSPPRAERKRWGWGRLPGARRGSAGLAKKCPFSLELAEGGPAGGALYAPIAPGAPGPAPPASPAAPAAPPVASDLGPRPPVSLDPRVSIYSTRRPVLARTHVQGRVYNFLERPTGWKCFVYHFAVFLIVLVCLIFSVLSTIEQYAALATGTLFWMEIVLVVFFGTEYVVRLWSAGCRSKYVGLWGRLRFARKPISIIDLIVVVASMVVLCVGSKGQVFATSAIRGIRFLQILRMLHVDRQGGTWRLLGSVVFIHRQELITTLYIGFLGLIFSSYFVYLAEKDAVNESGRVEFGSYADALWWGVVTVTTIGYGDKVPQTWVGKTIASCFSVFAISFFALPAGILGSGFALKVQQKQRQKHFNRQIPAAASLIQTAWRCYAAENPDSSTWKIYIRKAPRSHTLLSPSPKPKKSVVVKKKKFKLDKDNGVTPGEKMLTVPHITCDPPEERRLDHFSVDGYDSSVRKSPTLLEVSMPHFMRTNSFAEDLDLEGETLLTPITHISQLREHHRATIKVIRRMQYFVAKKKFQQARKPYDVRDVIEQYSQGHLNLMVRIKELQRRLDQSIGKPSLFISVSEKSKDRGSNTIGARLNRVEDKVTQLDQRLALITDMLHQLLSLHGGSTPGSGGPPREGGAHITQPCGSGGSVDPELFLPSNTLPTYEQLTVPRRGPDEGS
row,Structure (SMILES),B-score
1,Cc1ccc2c(c1)C1CN(C)CCC1N2C(=O)Cn1nnc(-c2ccccc2F)n1 (stereo not given),inactive
2,COc1cc(-n2c(=S)[nH]c3ccc(C)cc3c2=O)c(Cl)cc1Cl,8 (active)
3,CC(Cc1ccccc1)NC=O (stereo not given),inactive
4,CCN(CC)C(=O)c1ccc(NC(=O)c2sccc2-c2ccccc2)cc1,inactive
5,C/C=C/CC1(CC)C(=O)NC(=S)NC1=O,inactive
